Data: ChEMBL document CHEMBL1833837, “Tirucallane-type triterpenoids from Dysoxylum lenticellatum” (J Nat Prod, 2011)
Activity calls are given as the source filed them. The calls are words filed in the database; no cut-off is given here.

Assays:
[1] = test system: HL-60; assay: Cytotoxicity against human HL60 cells by SRB assay; assay type: functional, cell-based
Method in brief: (§1)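 SRB assay on tumor cells. Three independent experiments, five replicate wells for each concentration. IC50 obtained by linear regression where applicable. Mitomycin served as positive control.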

[2] = test system: SMMC-7721; assay: Cytotoxicity against human SMMC7721 cells by SRB assay; assay type: functional, cell-based; method in brief: as §1
[3] = test system: Aorta; assay: Vasodilatory activity in rat thoracic aorta assessed as relaxation of phenylephrine-induced precontraction at 10 ug/mL; assay type: functional; design: scale not given: the % may be the effect or the level left
Method in brief: (§2)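 Isolated thoracic aortic rings about 3 mm long, taken after pentobarbital anesthesia (60 mg/kg ip). Rings held in Krebs solution at pH 7.4 and 37 °C, gassed with 95% O2/5% CO2, for isometric tension recording. Equilibrated 1 h at 2 g resting tension, then challenged repeatedly with 80 mM KCl. Precontracted with 10^-6 M phenylephrine. Endothelium confirmed by >80% relaxation to 10^-6 M acetylcholine.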

[4] = test system: Aorta; assay: Vasodilatory activity in rat thoracic aorta assessed as relaxation of phenylephrine-induced precontraction at 4 to 10 ug/mL; assay type: functional, tissue-based; method in brief: as §2
[5] = Solubility of the compound; assay type: physicochemical

For `CC1(C)C(=O)CC[C@]2(C)[C@H]3CC[C@@]4(C)[C@H](C5=CC(=O)NC5=O)CC[C@]4(C)C3=CC[C@@H]12` [LAXIRACEMOSIN H], the Activity [1] was “inactive”, the Activity [2] was “inactive” and the Activity [3] was 18.3%.
For `CC(C)=C[C@@H]1C=C([C@@H]2CC[C@]3(C)C4=CC[C@H]5C(C)(C)C(=O)CC[C@]5(C)[C@H]4CC[C@@]23C)C(=O)O1`, the Activity [1] was “inactive” and the Activity [2] was “inactive”.
In the case of `CC1(C)[C@H](O)CC[C@]2(C)[C@H]3CC[C@@]4(C)[C@H]([C@H]5COC(=O)[C@@](O)(C(C)(C)O)C5)CC[C@]4(C)C3=CC[C@@H]12`, the Activity [1] is reported as “inactive”, the Activity [2] is reported as “inactive” and the Activity [4] is reported as “inactive”.
For `CC(C)C(=O)C1(O)CC([C@@H]2CC[C@]3(C)C4=CC[C@H]5C(C)(C)[C@H](O)CC[C@]5(C)[C@H]4CC[C@@]23C)CO1` (mixture of isomers), the Activity [1] was “inactive”, the Activity [2] was “inactive” and the Activity [4] was “inactive”.
With `C[C@@H](CC(=O)[C@@H]1OC1(C)C)[C@@H]1CC[C@]2(C)C3=CC[C@H]4C(C)(C)C(=O)CC[C@]4(C)[C@H]3CC[C@@]12C` the solubility [5] was “Insoluble” and the Activity [4] was “inactive”.
For `CC1(C)C(=O)CC[C@]2(C)[C@H]3CC[C@@]4(C)[C@H](C5COC(=O)C5)CC[C@]4(C)C3=CC[C@@H]12` (stereo partly drawn), the Activity [1] was “inactive”, the Activity [2] was “inactive” and the Activity [3] was 43.5%.
For `CC(C)=CC(=O)[C@@H](O)[C@H](C)[C@@H]1CC[C@]2(C)C3=CC[C@H]4C(C)(C)[C@@H](O)CC[C@]4(C)[C@H]3CC[C@@]12C`, the Activity [1] was “inactive”, the Activity [2] was “inactive” and the Activity [4] was “inactive”.
For `CC1(C)[C@H](O)CC[C@]2(C)[C@H]3CC[C@@]4(C)[C@H](C5=CC(=O)NC5=O)CC[C@]4(C)C3=CC[C@@H]12` [DYSOLENTICIN J], the Activity [1] was “inactive”, the Activity [2] was “inactive” and the Activity [3] was 87.4%.
In the case of `CC(C)C(=O)C1(O)CC([C@@H]2CC[C@]3(C)C4=CC[C@H]5C(C)(C)C(=O)CC[C@]5(C)[C@H]4CC[C@@]23C)CO1` (mixture of isomers), the Activity [1] is reported as “inactive”, the Activity [2] is reported as “inactive” and the Activity [4] is reported as “inactive”.
With `CC(=O)[C@@H]1CC[C@]2(C)C3=CC[C@H]4C(C)(C)C(=O)CC[C@]4(C)[C@H]3CC[C@@]12C` [DYSOLENTICIN G] the solubility [5] was “Insoluble”.
For `C[C@@H]([C@@H]1O[C@@H]1[C@@H]1OC1(C)C)[C@@H]1CC[C@]2(C)C3=CC[C@H]4C(C)(C)C(=O)CC[C@]4(C)[C@H]3CC[C@@]12C`, the Activity [1] was “inactive”, the Activity [2] was “inactive” and the Activity [4] was “inactive”.
With `CC1(C)[C@H](O)CC[C@]2(C)[C@H]3CC[C@@]4(C)[C@H](C5COC(=O)C5)CC[C@]4(C)C3=CC[C@@H]12` (stereo partly drawn) the Activity [1] was “inactive”, the Activity [2] was “inactive” and the Activity [3] was 37.5%.
For `COC(=O)[C@@H](CC(=O)[C@@H]1OC1(C)C)[C@@H]1CC[C@]2(C)C3=CC[C@H]4C(C)(C)C(=O)CC[C@]4(C)[C@H]3CC[C@@]12C`, the Activity [1] was “inactive” and the Activity [2] was “inactive”.
With `CC1(C)C(=O)CC[C@]2(C)[C@H]3CC[C@@]4(C)[C@H](C5=CC(O)(CO)OC5=O)CC[C@]4(C)C3=CC[C@@H]12` (mixture of isomers) [DYSOLENTICIN C] the solubility [5] was “Insoluble”.
With `CC1(C)O[C@H]1C(=O)C[C@H](C(=O)O)[C@@H]1CC[C@]2(C)C3=CC[C@H]4C(C)(C)C(=O)CC[C@]4(C)[C@H]3CC[C@@]12C` the Activity [1] was “inactive”, the Activity [2] was “inactive” and the Activity [4] was “inactive”.
In the case of `CC(C)=CCC[C@H](C)[C@@H]1CC[C@]2(C)C3=CC[C@H]4C(C)(C)[C@@H](O)CC[C@]4(C)[C@H]3CC[C@@]12C`, the Activity [1] is reported as “inactive”, the Activity [2] is reported as “inactive” and the Activity [4] is reported as “inactive”.
In the case of `CCO[C@]1([C@@H]2OC2(C)C)CC([C@@H]2CC[C@]3(C)C4=CC[C@H]5C(C)(C)[C@H](O)CC[C@]5(C)[C@H]4CC[C@@]23C)CO1` (stereo partly drawn) [DYSOLENTICIN F], the solubility [5] is reported as “Insoluble” and the Activity [4] is reported as “inactive”.
